Assay results reported in ChEMBL document CHEMBL4699542, “Design and synthesis of novel methoxypyridine-derived gamma-secretase modulators” (Bioorg Med Chem, 2020).
Values after ≈ are worked out from the molar mass of the structure shown. Active and inactive are the calls of the source. The calls are words filed in the database; no cut-off is given here.

Assays:
Gamma-secretase [1] = experiment: Inhibition of gamma secretase in human H4 cells overexpressing APP751 transfected with Myc-tagged Notch assessed as accumulation of Notch substrate at 100 to 300 nM incubated for 24 hrs by Western blot analysis; assay type: cell-based; conditions: h4, 24 h, 0.3 µM, dose 100-300 nM
How it was run: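 H4 neuroglioma cells stably overexpressing human APP751 were transfected with Myc-tagged NΔE Notch, then treated 24 h with 1 or 10 μM modulator, 100 or 300 nM DAPT, or vehicle. Cells harvested 48 h post-transfection. Western blot with anti-Myc detected NΔE and NICD; β-actin served as loading control.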

[2] = Kinetic aqueous solubility of the compound in pH 7.4 PBS buffer by UV/Visible absorbance analysis; assay type: physicochemical; conditions: read-out: Kinetic_solubility
How it was run: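 Kinetic solubility determined in PBS at pH 7.4 by UV/Vis absorbance, reported in μM.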

Gamma-secretase [3] = experiment: Modulation of gamma secretase in human SH-SY5Y cells overexpressing wild type APP751 assessed as inhibition of amyloid beta (35 to 42 residues) formation incubated for overnight by ELISA; assay type: cell-based
How it was run: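 SHSY5Y-APP751 cells plated at 75K/well and incubated overnight at 37 °C, then treated 24 h over 10 concentrations ([…]–10 μM, 1:3.16 steps, in duplicate). Medium Aβ42 measured by sandwich ELISA (Aβ35–42 capture, AP-conjugated Aβ1–12 detection, CDP-Star luminescence) against an Aβ42 standard curve.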

Gamma-secretase [4] = experiment: Modulation of gamma secretase in human SH-SY5Y cells overexpressing wild type APP751 assessed as effect on amyloid beta38 level by meso scale discovery; assay type: cell-based
Gamma-secretase [5] = experiment: Modulation of gamma secretase in human SH-SY5Y cells overexpressing wild type APP751 assessed as effect on amyloid beta40 level by meso scale discovery; assay type: cell-based
Gamma-secretase [6] = experiment: Modulation of gamma secretase in human SH-SY5Y cells overexpressing wild type APP751 assessed as effect on amyloid beta42 level by meso scale discovery; assay type: cell-based
[7] = target: Gamma-secretase (Homo sapiens) (UniProt Q96BI3+Q9NZ42+Q8WW43+P49768+Q92542+P49810); experiment: Modulation of gamma secretase in human SH-SY5Y cells overexpressing wild type APP751 assessed as effect on total amyloid beta level by meso scale discovery; assay type: cell-based
How it was run: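 SHSY5Y cells stably overexpressing wild-type human APP751 treated with the compound over a concentration range. Aβ38, Aβ40, Aβ42 and total Aβ in the medium measured by MSD triplex immunoassay (4G8 detection, 2 h at room temperature). Concentrations back-fitted from standard curves.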

[8] = Metabolic stability in human liver microsomes assessed as parent compound remaining at 1 uM incubated for 30 mins; assay type: ADME, Microsome; conditions: microsomes, 0.5 h, 1 µM
How it was run: (§1)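 Test compound at 1 μM incubated 30 min with human, rat or mouse liver microsomes (1 mg/mL); parent remaining expressed as %.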

[9] = Metabolic stability in rat liver microsomes assessed as parent compound remaining at 1 uM incubated for 30 mins; assay type: ADME, Microsome; conditions: 0.5 h; how it was run: as §1
[10] = Metabolic stability in mouse liver microsomes assessed as parent compound remaining at 1 uM incubated for 30 mins; assay type: ADME, Microsome; conditions: 0.5 h; how it was run: as §1
Cytochrome P450 3A4 = Cytochrome P450 3A4 (Homo sapiens, UniProt P08684); experiment: Inhibition of recombinant CYP3A4 (unknown origin) by fluorescence-based assay; assay type: ADME
Chain of Cytochrome P450 3A4 (P08684 whole entry): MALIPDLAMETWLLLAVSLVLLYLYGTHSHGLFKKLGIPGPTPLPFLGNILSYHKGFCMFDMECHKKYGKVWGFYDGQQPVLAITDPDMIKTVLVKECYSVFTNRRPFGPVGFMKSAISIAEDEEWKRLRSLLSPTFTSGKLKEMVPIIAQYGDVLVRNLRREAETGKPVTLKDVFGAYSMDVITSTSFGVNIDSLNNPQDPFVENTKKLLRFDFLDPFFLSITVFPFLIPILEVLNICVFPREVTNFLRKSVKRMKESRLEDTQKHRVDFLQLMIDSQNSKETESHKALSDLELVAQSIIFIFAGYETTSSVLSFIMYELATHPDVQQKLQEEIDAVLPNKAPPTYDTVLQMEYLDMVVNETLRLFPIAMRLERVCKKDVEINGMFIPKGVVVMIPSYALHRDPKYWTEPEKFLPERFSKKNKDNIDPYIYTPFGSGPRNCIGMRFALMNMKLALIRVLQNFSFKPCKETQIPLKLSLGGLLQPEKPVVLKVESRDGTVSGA

Cytochrome P450 1A2 = target: T1, Cytochrome P450 1A2 (Homo sapiens, UniProt P05177); experiment: Inhibition of recombinant CYP1A2 (unknown origin) by fluorescence-based assay; assay type: ADME
T1 sequence (P05177 whole entry): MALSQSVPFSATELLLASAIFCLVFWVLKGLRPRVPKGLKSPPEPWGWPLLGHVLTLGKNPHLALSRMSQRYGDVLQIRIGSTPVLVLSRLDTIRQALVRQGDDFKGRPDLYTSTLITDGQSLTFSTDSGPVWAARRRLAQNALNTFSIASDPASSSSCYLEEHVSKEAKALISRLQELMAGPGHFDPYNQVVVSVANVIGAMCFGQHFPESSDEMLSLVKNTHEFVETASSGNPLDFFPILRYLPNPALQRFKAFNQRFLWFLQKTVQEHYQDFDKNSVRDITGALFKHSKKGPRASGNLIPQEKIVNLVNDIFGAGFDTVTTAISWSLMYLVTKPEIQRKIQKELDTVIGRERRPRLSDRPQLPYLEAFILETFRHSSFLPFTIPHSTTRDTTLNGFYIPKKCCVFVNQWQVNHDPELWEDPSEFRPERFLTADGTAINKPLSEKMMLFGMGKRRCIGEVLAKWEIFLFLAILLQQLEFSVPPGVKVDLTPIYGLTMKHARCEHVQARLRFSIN
How it was run: (§2)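 Recombinant CYP isoforms (five tested) screened for inhibition in fluorescence-based assays; IC50 in μM.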

Cytochrome P450 2C9 = Cytochrome P450 2C9 (Homo sapiens, UniProt P11712); experiment: Inhibition of recombinant CYP2C9 (unknown origin) by fluorescence-based assay; assay type: ADME; how it was run: as §2
Chain of Cytochrome P450 2C9 (P11712 whole entry): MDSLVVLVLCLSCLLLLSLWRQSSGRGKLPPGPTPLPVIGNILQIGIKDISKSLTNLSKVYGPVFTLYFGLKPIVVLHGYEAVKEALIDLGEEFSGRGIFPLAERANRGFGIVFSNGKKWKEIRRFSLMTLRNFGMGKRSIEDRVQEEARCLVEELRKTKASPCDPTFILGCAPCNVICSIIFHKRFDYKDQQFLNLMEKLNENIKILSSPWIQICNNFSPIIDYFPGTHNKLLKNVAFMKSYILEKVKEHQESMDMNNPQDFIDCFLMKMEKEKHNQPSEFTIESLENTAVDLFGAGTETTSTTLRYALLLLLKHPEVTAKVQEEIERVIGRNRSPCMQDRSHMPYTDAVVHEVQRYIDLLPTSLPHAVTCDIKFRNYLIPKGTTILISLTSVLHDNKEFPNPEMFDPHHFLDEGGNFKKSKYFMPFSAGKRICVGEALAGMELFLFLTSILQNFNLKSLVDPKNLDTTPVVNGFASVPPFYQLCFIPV

Cytochrome P450 2C19 = Cytochrome P450 2C19 (Homo sapiens, UniProt P33261); experiment: Inhibition of recombinant CYP2C19 (unknown origin) by fluorescence-based assay; assay type: ADME; how it was run: as §2
Chain of Cytochrome P450 2C19 (P33261 whole entry): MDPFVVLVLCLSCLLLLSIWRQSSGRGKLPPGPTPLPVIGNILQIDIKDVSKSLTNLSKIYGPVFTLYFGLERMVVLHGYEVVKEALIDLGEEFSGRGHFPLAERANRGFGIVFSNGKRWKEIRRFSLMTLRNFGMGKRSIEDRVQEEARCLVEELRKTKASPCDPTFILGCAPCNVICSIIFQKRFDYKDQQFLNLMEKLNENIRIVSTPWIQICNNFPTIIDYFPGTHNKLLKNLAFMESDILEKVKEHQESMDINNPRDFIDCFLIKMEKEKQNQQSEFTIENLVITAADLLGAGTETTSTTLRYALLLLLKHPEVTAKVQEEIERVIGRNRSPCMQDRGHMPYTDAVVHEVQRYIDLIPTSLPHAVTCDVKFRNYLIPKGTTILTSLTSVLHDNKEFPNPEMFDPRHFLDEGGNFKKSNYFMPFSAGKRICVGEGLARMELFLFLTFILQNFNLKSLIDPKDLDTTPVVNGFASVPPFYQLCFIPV

Cytochrome P450 2D6 = Cytochrome P450 2D6 (Homo sapiens, UniProt P10635); experiment: Inhibition of recombinant CYP2D6 (unknown origin) by fluorescence-based assay; assay type: ADME; how it was run: as §2
Chain of Cytochrome P450 2D6 (P10635 whole entry): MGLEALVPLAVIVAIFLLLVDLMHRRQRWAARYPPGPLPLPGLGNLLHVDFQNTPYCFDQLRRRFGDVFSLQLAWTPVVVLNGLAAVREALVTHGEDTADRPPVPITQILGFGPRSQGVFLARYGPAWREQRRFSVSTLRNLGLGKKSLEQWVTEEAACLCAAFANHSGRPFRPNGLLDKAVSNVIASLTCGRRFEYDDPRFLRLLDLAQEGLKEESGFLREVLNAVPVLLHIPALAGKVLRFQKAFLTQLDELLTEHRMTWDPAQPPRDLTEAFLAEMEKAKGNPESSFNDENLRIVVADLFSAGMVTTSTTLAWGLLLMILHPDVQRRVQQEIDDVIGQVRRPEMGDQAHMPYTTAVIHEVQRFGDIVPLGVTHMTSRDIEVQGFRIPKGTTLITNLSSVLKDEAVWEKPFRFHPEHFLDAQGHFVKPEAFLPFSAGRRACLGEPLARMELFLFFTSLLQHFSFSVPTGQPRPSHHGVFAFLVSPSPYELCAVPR

[11] = target: Voltage-gated inwardly rectifying potassium channel KCNH2 (Homo sapiens, UniProt Q12809); experiment: Inhibition of human ERG expressed in HEK293 cells by patch clamp assay; assay type: cell-based
Chain of Voltage-gated inwardly rectifying potassium channel KCNH2 (Q12809 whole entry): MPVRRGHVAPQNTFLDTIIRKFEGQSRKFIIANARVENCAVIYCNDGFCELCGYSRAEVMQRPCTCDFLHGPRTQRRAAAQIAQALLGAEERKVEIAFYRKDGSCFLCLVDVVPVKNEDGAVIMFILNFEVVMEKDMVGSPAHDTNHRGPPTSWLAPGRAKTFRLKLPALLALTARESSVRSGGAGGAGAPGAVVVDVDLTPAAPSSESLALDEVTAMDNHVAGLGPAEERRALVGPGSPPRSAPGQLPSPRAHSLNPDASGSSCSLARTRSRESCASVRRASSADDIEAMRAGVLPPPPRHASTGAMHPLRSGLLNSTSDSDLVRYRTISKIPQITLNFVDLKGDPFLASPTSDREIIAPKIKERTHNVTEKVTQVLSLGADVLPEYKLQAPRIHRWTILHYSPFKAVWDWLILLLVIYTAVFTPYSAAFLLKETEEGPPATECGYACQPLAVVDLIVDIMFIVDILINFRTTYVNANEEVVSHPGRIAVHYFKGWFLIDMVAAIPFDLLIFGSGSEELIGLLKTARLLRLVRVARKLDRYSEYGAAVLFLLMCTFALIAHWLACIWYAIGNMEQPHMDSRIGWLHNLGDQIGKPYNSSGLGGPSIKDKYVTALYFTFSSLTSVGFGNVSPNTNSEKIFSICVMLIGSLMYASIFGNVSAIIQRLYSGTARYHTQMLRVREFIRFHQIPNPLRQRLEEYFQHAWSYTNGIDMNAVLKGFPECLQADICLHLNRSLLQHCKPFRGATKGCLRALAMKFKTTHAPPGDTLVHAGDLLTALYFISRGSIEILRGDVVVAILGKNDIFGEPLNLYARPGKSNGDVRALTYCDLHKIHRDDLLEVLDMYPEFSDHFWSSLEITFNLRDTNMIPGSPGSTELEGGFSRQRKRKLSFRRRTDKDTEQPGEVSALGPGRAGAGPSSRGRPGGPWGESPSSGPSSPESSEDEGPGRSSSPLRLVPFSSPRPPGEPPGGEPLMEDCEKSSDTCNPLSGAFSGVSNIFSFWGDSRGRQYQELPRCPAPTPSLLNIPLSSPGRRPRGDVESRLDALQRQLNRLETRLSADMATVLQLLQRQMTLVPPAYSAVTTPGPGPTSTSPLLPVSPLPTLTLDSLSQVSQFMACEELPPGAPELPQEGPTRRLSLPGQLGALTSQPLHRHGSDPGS

[12] = Protein binding in plasma (unknown origin); assay type: ADME, cell-free
[13] = Cmax in CD-1 mouse at 1 mg/kg, iv administered as single dose measured up to 24 hrs; assay type: ADME, organism-based; parameters: route intravenous, dose 1 mg/kg, time <=24; conditions: in vivo
How it was run: (§3)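 Male CD-1 mice, 6–8 weeks old, single dose by tail vein (1 mg/kg, 3% NMP/45% PEG300/12% ethanol/40% water) or oral gavage (5 mg/kg, 5% NMP/95% PEG300). Retro-orbital plasma sampled 0.083 (iv only) to 24 h, n=3/timepoint, and analysed by HPLC/MS/MS. Non-compartmental analysis. Half-life taken from the terminal phase using ≥3 non-zero points after Tmax.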

[14] = Tmax in CD-1 mouse at 1 mg/kg, iv administered as single dose measured up to 24 hrs; assay type: ADME, organism-based; conditions: in vivo
How it was run: (§4)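 Male CD-1 mice, 6–8 weeks old, single tail-vein dose in 3% NMP/45% PEG300/12% ethanol/40% sterile water. Retro-orbital plasma (K3EDTA) taken at 0.083, 0.25, 0.5, 1, 2, 4, 8 and 24 h, n=3/timepoint, analysed by HPLC/MS/MS. Non-compartmental analysis (Model 201, uniform weighting); Tmax read directly from the data.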

[15] = Half life in CD-1 mouse at 1 mg/kg, iv administered as single dose measured up to 24 hrs; assay type: ADME, organism-based; conditions: mouse, in vivo, 1 mg/kg, 24 h; how it was run: as §3
[16] = AUClast in CD-1 mouse at 1 mg/kg, iv administered as single dose measured up to 24 hrs; assay type: ADME, organism-based; parameters: route intravenous, dose 1 mg/kg, time <=24; conditions: in vivo; how it was run: as §3
[17] = AUC infinity in CD-1 mouse at 1 mg/kg, iv administered as single dose measured up to 24 hrs; assay type: ADME, organism-based; parameters: route intravenous, dose 1 mg/kg, time <=24; conditions: in vivo; how it was run: as §3
[18] = Volume of distribution at steady state in CD-1 mouse at 1 mg/kg, iv administered as single dose measured up to 24 hrs; assay type: ADME, organism-based; conditions: in vivo; how it was run: as §4
[19] = Bioavailability in CD-1 mouse at 1 mg/kg, iv administered as single dose measured up to 24 hrs; assay type: ADME, organism-based; conditions: in vivo
How it was run: (§5)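 CD-1 mouse PK after single iv (1 mg/kg) and oral gavage (5 mg/kg) dosing, with plasma sampled to 24 h (n=3/timepoint) and measured by HPLC/MS/MS. F(%) = (AUC0-inf po × Dose iv)/(AUC0-inf iv × Dose po) × 100.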

[20] = Ratio of drug concentration in CD-1 mouse brain to plasma at 5 mg/kg, po measured after 1 hr; assay type: ADME, organism-based
How it was run: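 Male CD-1 mice dosed once iv (1 mg/kg) or by oral gavage (5 mg/kg). Brain and plasma collected 1 h post dose (n=3/timepoint). Drug levels by HPLC/MS/MS; brain/plasma ratio calculated from these levels.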

[21] = Cmax in CD-1 mouse at 5 mg/kg, po administered as single dose measured up to 24 hrs; assay type: ADME, organism-based; parameters: route oral, dose 5 mg/kg, time <=24; conditions: in vivo; how it was run: as §3
[22] = Tmax in CD-1 mouse at 5 mg/kg, po administered as single dose measured up to 24 hrs; assay type: ADME, organism-based; conditions: in vivo
How it was run: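 Male CD-1 mice, 6–8 weeks old, single oral gavage dose in 5% NMP/95% PEG300. Plasma (K3EDTA, retro-orbital, under isoflurane) taken at 0.25, 0.5, 1, 2, 4, 8 and 24 h, n=3/timepoint, analysed by HPLC/MS/MS. Non-compartmental extravascular analysis (Model 200); Tmax taken directly from the data.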

[23] = AUClast in CD-1 mouse at 5 mg/kg, po administered as single dose measured up to 24 hrs; assay type: ADME, organism-based; parameters: route oral, dose 5 mg/kg, time <=24; conditions: in vivo; how it was run: as §3
[24] = AUC infinity in CD-1 mouse at 5 mg/kg, po administered as single dose measured up to 24 hrs; assay type: ADME, organism-based; parameters: route oral, dose 5 mg/kg, time <=24; conditions: in vivo; how it was run: as §3
[25] = Oral bioavailability in CD-1 mouse at 5 mg/kg administered as single dose measured up to 24 hrs; assay type: ADME, organism-based; conditions: in vivo; how it was run: as §5
[26] = Ratio of drug concentration in CD-1 mouse brain to plasma at 1 mg/kg, iv measured after 1 hr
Gamma-secretase [27] = experiment: Inhibition of gamma secretase in human H4 cells overexpressing APP751 transfected with Myc-tagged Notch at 1 to 10 uM incubated for 24 hrs in presence of NICD by Western blot analysis; conditions: h4, 24 h

SMILES: C[C@H](NC(=O)Cc1cc(F)cc(F)c1)C(=O)N[C@H](C(=O)OC(C)(C)C)c1ccccc1
- inhibition (INH) (Gamma-secretase [1]): Active

SMILES: CCn1nc2c(c1Nc1nc(-c3ccc(-n4cnc(C)c4)c(OC)n3)cs1)CCCC2
- solubility kinetic [2]: 4.5 µM (≈ 1.96 µg/mL)
- IC50 (Gamma-secretase [3]): 60 nM
- EC50 (Gamma-secretase [4]): 305 nM
- IC50 (Gamma-secretase [5]): 104 nM
- IC50 (Gamma-secretase [6]): 58 nM
- Activity [7]: inactive
- Stabilty [8]: 36%
- Stabilty [9]: 71%
- Stabilty [10]: 64%
- IC50 (Cytochrome P450 3A4): 3.7 µM
- IC50 (Cytochrome P450 1A2): > 100 µM
- IC50 (Cytochrome P450 2C9): 9 µM
- IC50 (Cytochrome P450 2C19): 5.9 µM
- IC50 (Cytochrome P450 2D6): > 100 µM
- IC50 [11]: 8.6 µM
- PPB [12]: 99.6%
- Cmax [13]: 824 ng/mL
- Tmax [14]: 4.98 min
- t1/2 [15]: 30 min
- AUClast [16]: 443 ng·h/mL
- AUC [17]: 463 ng·h/mL
- Vdss [18]: 1413 mL/kg
- F [19]: 100%
- BPR [20]: 0.4
- Cmax [21]: 705 ng/mL
- Tmax [22]: 15 min
- AUClast [23]: 1089 ng·h/mL
- AUC [24]: 1243 ng·h/mL
- F [25]: 53.7%
- BPR [26]: 0.4
- inhibition (INH) (Gamma-secretase [27]): Not Active
